The source of these data is ChEMBL document CHEMBL5370575, “Probing the Cytotoxic Signaling Induced by Eupenifeldin in Ovarian Cancer Models” (J Nat Prod, 2023).

Each structure is given as a SMILES string. Active and inactive are the calls of the source. The calls are words filed in the database; no cut-off is given here.

In data set [1] the test system is OVCAR-3. As to the kind of experiment: Induction of ferroptosis in human OVCAR-3 cells at 0.001 to 10 uM in presence of ferrostatin-1 by CellTiterGlo assay. Format: functional, cell-based. As to conditions: dose 0.001-10 µM. On the technique in general: Cellular ATP, detected with luciferase, serves as a proxy for viable cell number.
For data set [2], the system named is OVCAR-8. Description: Cytotoxicity against human OVCAR-8 cells assessed as inhibition of cell growth for 72 hrs by CellTiter-Blue cell viability assay. Format: functional, cell-based. As to conditions: OVCAR-8, 72 h. The essentials:
(§1)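 5000 cells seeded in triplicate, attached overnight, then exposed for 72 h to serial concentrations in DMSO vehicle (0.05%). Viability was read by fluorometric CellTiter-Blue. IC50 in nM comes from dose–response curves relative to DMSO control. Media: OVCAR3 in RPMI1640, OVCAR5/OVCAR8 in DMEM, hFT33 in DMEM-Ham's F12 50/50, all with 10% FBS. Data are mean ± SEM, three biological replicates.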
Background: Alamar Blue is a resazurin reagent that responds to reducing activity.

In data set [3] the test system is OVCAR-5. As to the kind of experiment: Cytotoxicity against human OVCAR-5 cells assessed as inhibition of cell growth for 72 hrs by CellTiter-Blue cell viability assay. Type of data set: functional, cell-based. As to conditions: OVCAR-5, 72 h. The essentials:
as §1

Data set [4] concerns OVCAR-3. As to the kind of experiment: Cytostatic activity against human OVCAR-3 cells assessed as […] in colony formation at 10 nM incubated for 8 hrs measured after 2 weeks by crystal violet staining based analysis. As to conditions: time 344.0 hrs. Format: functional, cell-based. The essentials:
(§2)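 Seeded at 200 cells per dish, attached overnight, exposed 8 h to 10 nM (DMSO vehicle 0.1%), then grown 15 days in untreated growth medium. Colonies fixed with 4% paraformaldehyde, stained with 0.05% crystal violet, counted and normalised to vehicle. Mean ± SEM, three biological replicates, one-way ANOVA with Dunnett's test.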

Data set [5] can be described thus: Cytotoxicity against human FT33 cells assessed as inhibition of cell growth for 72 hrs by CellTiter-Blue cell viability assay. Type of data set: toxicity, cell-based. A digest of the protocol: as §1
Data set [6] has as its system OVCAR-3. Description: Cytotoxicity against human OVCAR-3 cells assessed as inhibition of cell growth for 72 hrs by CellTiter-Blue cell viability assay. As to conditions: OVCAR-3, 72 h. Format: functional, cell-based. A digest of the protocol:
as §1

The subject of data set [7] is OVCAR-8. As to the kind of experiment: Cytostatic activity against human OVCAR-8 cells assessed as […] in colony formation at 10 nM incubated for 8 hrs measured after 2 weeks by crystal violet staining based analysis. As to conditions: time 344.0 hrs. Type of data set: functional, cell-based. A digest of the protocol:
as §2

Data set [8] deals with OVCAR-5. Description: Cytostatic activity against human OVCAR-5 cells assessed as […] in colony formation at 10 nM incubated for 8 hrs measured after 2 weeks by crystal violet staining based analysis. Format: functional, cell-based. As to conditions: time 344.0 hrs. The essentials: as §2

In the case of `COC(=O)c1ccc([C@H]2c3[nH]c4ccccc4c3C[C@H](C(=O)OC)N2C(=O)CCl)cc1`, in the data set with OVCAR-3 [1], the result was inactive.
Turning to `CC(=O)O[C@H]1C(=O)[C@@]2(C)[C@H]([C@H](OC(=O)c3ccccc3)[C@]3(O)C[C@H](OC(=O)[C@H](O)[C@@H](NC(=O)c4ccccc4)c4ccccc4)C(C)=C1C3(C)C)[C@]1(OC(C)=O)CO[C@@H]1C[C@@H]2O` [PACLITAXEL], the IC50 in the data set with OVCAR-8 [2] was 6.5 nM; with OVCAR-5 [3], 3.6 nM; with OVCAR-3 [6] it was 2.6 nM. Besides, the result in the data set on OVCAR-3 [4], with OVCAR-8 [7] and with OVCAR-5 [8] was Active. Moreover, the IC50 at 72 h in data set [5] came out at 11 nM.

Broadly, the IC50 is the concentration needed to halve the response being measured.
